# Published values gathered from unrelated publications.
# Target: Protein kinase C zeta type (PRKCZ, Homo sapiens, UniProt Q05513)
# One construct used (Q05513 1-592): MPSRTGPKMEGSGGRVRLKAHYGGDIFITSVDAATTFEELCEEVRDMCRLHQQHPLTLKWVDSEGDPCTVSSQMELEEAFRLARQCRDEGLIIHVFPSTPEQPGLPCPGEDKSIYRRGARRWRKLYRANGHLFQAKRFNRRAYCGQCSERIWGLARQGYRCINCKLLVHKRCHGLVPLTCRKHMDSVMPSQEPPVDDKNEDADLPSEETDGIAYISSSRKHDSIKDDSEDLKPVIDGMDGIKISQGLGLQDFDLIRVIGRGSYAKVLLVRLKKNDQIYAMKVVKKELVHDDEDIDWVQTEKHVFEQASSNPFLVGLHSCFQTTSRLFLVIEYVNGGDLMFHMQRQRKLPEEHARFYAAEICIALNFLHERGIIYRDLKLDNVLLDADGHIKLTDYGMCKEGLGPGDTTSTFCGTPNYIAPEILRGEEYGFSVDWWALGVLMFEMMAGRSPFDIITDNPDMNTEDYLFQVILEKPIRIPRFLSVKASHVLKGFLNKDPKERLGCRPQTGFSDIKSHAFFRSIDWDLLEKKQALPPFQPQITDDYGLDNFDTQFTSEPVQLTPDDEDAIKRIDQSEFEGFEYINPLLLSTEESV
SMILES,test,setting,endpoint,value
Cn1c2c(c3ccc(Cl)c(Cl)c31)C(C#N)C1(CCCC1)NC2=O (centres unmarked),"thermal stability, DSF",10 µM,ΔTm,-0.2 °C
CC(C)(C)C(=O)c1sc(NC2CCCCC2)nc1N,"enzyme activity, inhibitor",10 µM,remaining activity,104%
CCN(CC)c1ccc(C2=NNC(=O)CC2C)cc1[N+](=O)[O-] (centres unmarked),"enzyme activity, inhibitor",10 µM,remaining activity,102%
COc1cc(Nc2cnc(C#N)c(O[C@H](C)CN(C)C)n2)ncc1-c1cnn(C)c1,"enzyme activity, inhibitor, radiometric",10 µM,remaining activity,79%
O=C(Nc1cnn(-c2csc(C(=O)NC3COC3)c2)c1)Nc1c(F)cccc1Cl,"enzyme activity, inhibitor",5 µM,remaining activity,93.6%
Cc1ccc(Nc2nccc(N(C)c3ccc4c(C)n(C)nc4c3)n2)cc1S(N)(=O)=O,"enzyme activity, inhibitor",0.3 µM,inhibition,-3%
CN1CCC2(CC1)NC(=O)c1c(c3ccc(Cl)c(Cl)c3n1C)C2C#N (racemic),"thermal stability, DSF",10 µM,ΔTm,0 °C
CCCCNc1ncc2c(-c3ccc(F)cc3)nn(C[C@H]3CC[C@H](N)CC3)c2n1,"target engagement in cells, inhibitor, chemoproteomics",20 mM,inhibition,-19.6%
Cn1c2c(Cl)c(Cl)ccc2c2cc[nH]c(=O)c21,"thermal stability, DSF",10 µM,ΔTm,0.4 °C
COc1cc(/C=C/C(=O)CC(=O)/C=C/c2ccc(O)c(OC)c2)ccc1O,"enzyme activity, inhibitor",1 µM,activity vs control,94%
Cn1c2c(Cl)c(Cl)ccc2c2cn[nH]c(=O)c21,"thermal stability, DSF",10 µM,ΔTm,0 °C
COc1cc2ncnc(Nc3ccc(Oc4ccccc4)cc3C)c2cc1OC,"enzyme activity, inhibitor",1 µM,inhibition,3%
O=C1Nc2ccc(Cl)cc2C1=Cc1cc(Cl)c(O)c(Cl)c1,cell-free assay,0.5 µM,remaining signal,95.3%
CC(C)(C)c1nc2c(s1)c1nc(N)ncc1c1ccc(NS(=O)(=O)c3c(F)cccc3F)c(F)c12,"enzyme activity, inhibitor, radiometric",1 µM,remaining activity,107%
FC(F)c1nc2ccccc2n1-c1nc(N2CCOCC2)nc(N2CCOCC2)n1,"enzyme activity, inhibitor",10 µM,remaining activity,87%
Cc1ccc(C(=O)NCc2ccsc2)cc1C#Cc1cn(C(C)C)c2ncnc(N)c12,"enzyme activity, inhibitor",1 µM,activity vs control,111%
COc1cc(-c2cc(-c3ccc(N4CCNCC4)cc3)cnc2C)cc(OC)c1OC,"enzyme activity, inhibitor",1 µM,inhibition,3%
